We go through two molecules from publication PMC3065194 (Biochemical and biophysical research communications, 2010).

pIC50: −log10 of the molar value.

One assay concerns the target integrin CD11b/CD18 (Mus musculus, UniProt P05555+P11835). Description: Neutrophil adhesion assay. The format is cell-based. As to conditions: WT B6 mouse neutrophils, Figure 3B. Put shortly: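 Peritoneal neutrophils were isolated from thioglycollate-stimulated 8–10-week-old WT B6 mice and suspended in TBS with 0.5% gelatin in ligand-coated wells. Cells were incubated 10 min at 37°C with 5 μM test compound plus agonist, either Mn²⁺ (0.1 mM) or PMA (15 nM). Plates were inverted 30 min at room temperature to remove non-adherent cells. Adherent cells were counted by imaging microscopy, in triplicate wells.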

The test system of the next assay is integrin CD11a/CD18. As to conditions: related integrin CD11a/CD18; cited from earlier work.

integrin CD11b/CD18, sequence (P05555 17-1153): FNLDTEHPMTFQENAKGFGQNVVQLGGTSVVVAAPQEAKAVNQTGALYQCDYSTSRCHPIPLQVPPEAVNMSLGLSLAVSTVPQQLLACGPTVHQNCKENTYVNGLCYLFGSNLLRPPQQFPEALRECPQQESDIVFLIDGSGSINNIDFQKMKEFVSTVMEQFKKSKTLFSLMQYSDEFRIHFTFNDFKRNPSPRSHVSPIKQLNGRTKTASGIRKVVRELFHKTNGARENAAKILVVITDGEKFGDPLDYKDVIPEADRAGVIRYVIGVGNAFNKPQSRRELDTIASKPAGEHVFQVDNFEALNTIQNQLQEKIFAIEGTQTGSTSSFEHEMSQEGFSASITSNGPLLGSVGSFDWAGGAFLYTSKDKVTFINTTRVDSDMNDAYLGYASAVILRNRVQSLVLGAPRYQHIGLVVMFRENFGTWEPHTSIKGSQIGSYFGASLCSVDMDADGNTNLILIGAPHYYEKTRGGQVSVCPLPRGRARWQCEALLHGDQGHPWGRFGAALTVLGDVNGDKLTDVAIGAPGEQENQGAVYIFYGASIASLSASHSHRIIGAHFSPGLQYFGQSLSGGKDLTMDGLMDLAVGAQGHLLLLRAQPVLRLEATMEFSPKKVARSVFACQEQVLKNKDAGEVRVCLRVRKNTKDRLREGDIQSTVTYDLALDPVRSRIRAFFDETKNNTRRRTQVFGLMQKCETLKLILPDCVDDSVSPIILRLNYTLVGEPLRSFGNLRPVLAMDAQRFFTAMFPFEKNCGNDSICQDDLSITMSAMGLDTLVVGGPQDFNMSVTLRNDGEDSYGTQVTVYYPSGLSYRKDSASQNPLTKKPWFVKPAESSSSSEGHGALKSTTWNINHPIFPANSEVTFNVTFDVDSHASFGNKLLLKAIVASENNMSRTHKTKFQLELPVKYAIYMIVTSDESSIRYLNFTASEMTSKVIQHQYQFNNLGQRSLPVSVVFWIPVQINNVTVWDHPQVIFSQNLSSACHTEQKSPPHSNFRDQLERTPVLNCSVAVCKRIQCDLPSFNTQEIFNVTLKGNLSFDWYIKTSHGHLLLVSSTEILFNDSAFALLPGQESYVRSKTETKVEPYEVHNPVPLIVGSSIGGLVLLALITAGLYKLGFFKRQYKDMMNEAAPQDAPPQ
integrin CD11b/CD18, sequence (P11835 24-771): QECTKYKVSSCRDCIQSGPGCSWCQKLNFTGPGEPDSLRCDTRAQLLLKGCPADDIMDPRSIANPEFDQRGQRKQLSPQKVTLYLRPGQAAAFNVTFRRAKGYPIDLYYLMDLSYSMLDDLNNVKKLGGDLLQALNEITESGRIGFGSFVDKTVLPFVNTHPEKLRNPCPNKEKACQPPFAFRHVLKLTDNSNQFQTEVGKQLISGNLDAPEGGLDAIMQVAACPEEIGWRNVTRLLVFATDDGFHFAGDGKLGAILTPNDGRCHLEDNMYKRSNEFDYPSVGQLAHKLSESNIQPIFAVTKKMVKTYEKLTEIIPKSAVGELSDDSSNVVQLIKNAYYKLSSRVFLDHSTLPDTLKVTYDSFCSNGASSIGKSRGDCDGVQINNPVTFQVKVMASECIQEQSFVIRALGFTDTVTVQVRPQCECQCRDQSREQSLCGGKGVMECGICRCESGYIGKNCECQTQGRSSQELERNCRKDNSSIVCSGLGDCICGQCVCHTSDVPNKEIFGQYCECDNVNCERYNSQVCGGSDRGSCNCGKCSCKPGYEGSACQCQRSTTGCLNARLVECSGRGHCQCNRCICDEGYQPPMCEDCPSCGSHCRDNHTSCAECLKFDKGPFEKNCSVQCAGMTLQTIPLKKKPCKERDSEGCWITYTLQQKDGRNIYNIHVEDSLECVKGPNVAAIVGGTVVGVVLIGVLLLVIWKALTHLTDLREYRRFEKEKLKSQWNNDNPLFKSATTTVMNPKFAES

Take `CCCCCCCCCCCCCC(=O)O[C@@H]1[C@@H](C)[C@@]2(O)[C@@H](C=C(CO)C[C@]3(O)C(=O)C(C)=C[C@@H]23)[C@@H]2C(C)(C)[C@]12OC(C)=O` [PMA, phorbol 12-myristate 13-acetate]: the “neutrophil adhesion to Fg on integrin activation by agonist” value on integrin CD11b/CD18 is “dramatic increase”.

For `CC[C@H](C)C(=O)O[C@H]1C[C@@H](C)C=C2C=C[C@H](C)[C@H](CC[C@@H]3C[C@@H](O)CC(=O)O3)[C@H]21` [lovastatin], the pIC50 in the assay on integrin CD11a/CD18 is 4.60.
